From ChEMBL document CHEMBL1157353, “Synthesis and biological evaluation of (-)- and (+)-debromoflustramine B and its analogues as selective butyrylcholinesterase inhibitors” (J Med Chem, 2008)
pIC50: −log10 of the molar value. The source made the active and inactive calls. No cut-off for these calls is given here.

molecular target: T1, Cholinesterase (Homo sapiens, UniProt P06276); assay: Inhibition of human plasma BChE after 20 mins by Ellman's method; format: cell-free
Summary of the method: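 Human plasma BChE, Ellman method, in 0.1 M phosphate buffer pH 8.0 with 340 µM butyrylthiocholine iodide. Compounds were preincubated with enzyme for 20 min at 37 °C before substrate was added, and an enzyme-free blank corrected for nonenzymatic hydrolysis. Compounds were screened at 1 mM; those giving >30% inhibition were run at nine concentrations (10-3–10-7 M), three times in triplicate. IC50 came from probit-transformed % activity versus log concentration.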

T1 sequence (P06276 whole entry): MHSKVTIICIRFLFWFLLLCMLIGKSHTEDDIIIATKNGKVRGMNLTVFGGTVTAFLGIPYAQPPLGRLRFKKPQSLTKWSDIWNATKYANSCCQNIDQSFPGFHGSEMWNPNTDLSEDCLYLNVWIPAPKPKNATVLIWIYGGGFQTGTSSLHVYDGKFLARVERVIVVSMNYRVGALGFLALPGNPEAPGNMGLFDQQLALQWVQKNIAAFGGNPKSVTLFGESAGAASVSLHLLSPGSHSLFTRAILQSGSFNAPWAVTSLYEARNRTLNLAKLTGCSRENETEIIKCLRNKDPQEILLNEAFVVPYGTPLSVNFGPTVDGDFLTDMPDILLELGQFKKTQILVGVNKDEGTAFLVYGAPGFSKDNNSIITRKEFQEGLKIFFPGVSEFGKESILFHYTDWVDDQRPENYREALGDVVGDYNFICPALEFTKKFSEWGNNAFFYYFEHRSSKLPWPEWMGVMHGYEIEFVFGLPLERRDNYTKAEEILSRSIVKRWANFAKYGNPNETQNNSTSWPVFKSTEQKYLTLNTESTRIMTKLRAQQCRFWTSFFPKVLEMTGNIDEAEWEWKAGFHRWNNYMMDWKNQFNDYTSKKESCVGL

SMILES	pIC50
CC(C)=CCN1CCC2(CC=C(C)C)c3ccccc3N(CC=C(C)C)C12 (configuration not stated)	5.76
COc1ccc2c(c1)C1(CC=C(C)C)CCN(C)C1N2CC=C(C)C (configuration not stated)	5.34
CC(C)=CCN1c2ccccc2C2(CC=C(C)C)CCNC12 (configuration not stated) [DEMETHYLDEBROMOFLUSTRAMINE B]	6.59
CC(C)=CCN1c2ccccc2C2(CC=C(C)C)CCN(C)C12 (racemic) [(+/-)-DEBROMOFLUSTRAMINE B]	5.59
CC(C)=CCN1c2ccccc2[C@@]2(CC=C(C)C)CCN(C)[C@@H]12 [(+)-DEBROMOFLUSTRAMINE B]	1.99
COc1ccc2c(c1)C1(Cc3ccccc3)CCN(C)C1N2Cc1ccccc1 (configuration not stated)	5.23
CC(C)=CCC12CCN(C)C1N(Cc1ccccc1)c1ccccc12 (configuration not stated)	5.00
COc1ccc2c(c1)C1(CC=C(C)C)CCN(C)C1N2Cc1ccccc1 (configuration not stated)	5.12
COc1ccc2c(c1)C1(CC=C(C)C)CCN(Cc3ccccc3)C1N2CC=C(C)C (configuration not stated)	4.30
CC(C)=CCN1c2ccccc2[C@]2(CC=C(C)C)CCN(C)[C@H]12 [(-)-DEBROMOFLUSTRAMINE B]	5.86
CN1CCC2(Cc3ccccc3)c3ccccc3N(Cc3ccccc3)C12 (configuration not stated)	4.66

molecular target: T1, Cholinesterase; assay: Inhibition of human plasma BChE at <10000 uM after 20 mins by Ellman's method; format: cell-free

SMILES	Activity
COc1ccc2c(c1)C1(CC=C(C)C)CCN(Cc3ccccc3)C1N2Cc1ccccc1 (configuration not stated)	inactive
CCCN1c2ccccc2C2(CCC)CCN(C)C12 (configuration not stated)	inactive
COc1ccc2c(c1)C1(Cc3ccccc3)CCN(Cc3ccccc3)C1N2Cc1ccccc1 (configuration not stated)	inactive
CCN1c2ccccc2C2(CC)CCN(C)C12 (configuration not stated)	inactive
CC(C)=CCN1c2ccccc2C2(CC=C(C)C)CCN(Cc3ccccc3)C12 (configuration not stated)	inactive
CC(C)=CCC12CCN(C)C1N(C)c1ccccc12 (configuration not stated)	inactive
CN1CCC2(C)c3ccccc3N(C)C12 (configuration not stated)	inactive
CN1CCC2(Cc3ccncc3)c3ccccc3N(Cc3ccncc3)C12 (configuration not stated)	inactive
CC(C)CCN1c2ccccc2C2(CCC(C)C)CCN(C)C12 (configuration not stated)	inactive
CN1CCC2(Cc3ccncc3)c3ccccc3N(Cc3ccccc3)C12 (configuration not stated)	inactive
CC(C)=CCN1c2ccccc2[C@]2(CC=C(C)C)CCN(C)[C@H]12 [(-)-DEBROMOFLUSTRAMINE B]	inactive
